Measured values as given in ChEMBL document CHEMBL5260851, “Iodinated Choline Transport-Targeted Tracers” (J Med Chem, 2020).

Experiments:
[1] = Displacement of [3H]-choline from choline transporter in human PC-3 cells preincubated with [3H]-choline for 15 mins followed by compound addition and measured after 60 mins; type: cell-based
[2] = Cytotoxicity against human BJ cells; type: toxicity, cell-based
[3] = Cytotoxicity against human MRC5 cells; type: toxicity, cell-based
[4] = Stability in human plasma assessed as parent compound remaining at 2 uM after 2 hrs by RF-MS analysis; type: ADME, cell-free; conditions: read-out: Stability
Outline: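 Compound at 2 μM final (DMSO ≤0.1%) incubated in human plasma at 37 °C, sampled at 0, 15, 30, 60 and 120 min. Quenched with ACN–methanol (2:1) and measured by RapidFire-MS/MS (ESI+, MRM). The value is the percent of parent remaining.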

[5] = Stability in human liver microsomes assessed as parent compound remaining at 2 uM after 60 mins in presence of NADPH generating system by RF-MS analysis; type: ADME, Microsome; conditions: read-out: Stability
Outline: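 Compound at 2 μM with human liver microsomes (0.5 mg·mL⁻¹) and an NADPH-generating system (NADP⁺, isocitrate dehydrogenase, isocitric acid, MgSO4) in 0.1 M phosphate buffer at 37 °C. Samples taken at 0, 15, 30 and 60 min, quenched with ACN–methanol (2:1), freeze-dried, and analysed by RapidFire-MS against an internal standard.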

[6] = Displacement of [3H]-choline from choline transporter in human U-87 MG cells preincubated with [3H]-choline for 15 mins followed by compound addition and measured after 60 mins; type: cell-based
Outline: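 PC-3 cells were grown in F12 Ham with 10% FBS, 0.25% bicarbonate and pen/strep; U-87 MG cells in DMEM with 10% FBS, 0.1 mM NEAA and 1.0 mM pyruvate; both at 37 °C, 5% CO2, used at 70–90% confluence. [3H]choline was added in Tris uptake buffer (pH 7.4), then compound in triplicate over 10 concentrations; readout was radioactivity per g of protein (BCA), with IC50 from a sigmoidal fit.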

Row | SMILES | IC50 [1] | IC50 [2] | IC50 [3] | remaining at 2 h, 2 µM [4] | remaining at 1 h, 2 µM [5] | IC50 [6]
1 | C[N+]1(C)CCOC(O)(c2ccc(-c3ccc(C4(O)C[N+](C)(C)CCO4)cc3)cc2)C1 (stereo not given) | 36 µM | – | – | – | – | –
2 | C[N+]1(Cc2ccccc2I)CCCC(O)C1 (stereo not given) | 197 µM | > 50 µM | > 50 µM | – | – | –
3 | C[N+](C)(CCO)CCCCOc1ccccc1I | 11 µM | > 50 µM | > 50 µM | 91% | 54% | –
4 | C[N+](C)(CCO)CCCCCCOc1ccc(I)c([N+](=O)[O-])c1 | 0.14 µM | > 50 µM | > 50 µM | 89% | 92% | –
5 | COc1c(I)cc(CC[N+](C)(C)CCO)cc1I | 53 µM | > 50 µM | > 50 µM | – | – | –
6 | Cc1ccc(OCCCC[N+](C)(C)CCO)c(I)n1 | 18 µM | > 50 µM | > 50 µM | – | – | –
7 | COc1ccc(CC[N+](C)(C)CCO)cc1I | 24 µM | > 50 µM | > 50 µM | – | – | –
8 | OC1C[N+]2(Cc3ccccc3I)CCC1CC2 (stereo not given) | 160 µM | > 50 µM | > 50 µM | – | – | –
9 | COc1ccc(CCC[N+](C)(C)CCO)cc1I | 34 µM | > 50 µM | > 50 µM | – | – | –
10 | CC[N+](CC)(CCO)Cc1ccc(I)cc1 | 77 µM | > 50 µM | > 50 µM | – | – | 77 µM
11 | OCC[N+]1(Cc2ccc(I)cc2)CCCC1 [listing 1 of 2 here] | 16 µM | – | – | – | – | 23 µM
12 | OCC[N+]1(Cc2cccc(I)c2)CCCC1 | 28 µM | > 50 µM | > 50 µM | 66% | 90% | 8.8 µM
13 | OCC[N+]1(Cc2ccc(I)cc2)CCCC1 [listing 2 of 2 here] | 11 µM | > 50 µM | > 50 µM | 81% | 74% | 3.3 µM
14 | OCC[N+]1(CCOc2ccccc2I)CCCC1 | 4.7 µM | > 50 µM | > 50 µM | 81% | 78% | –
15 | C[N+](C)(CCO)CCCCOc1ccc(-c2ccccc2)cc1I | 1.3 µM | – | – | 90% | 89% | –
16 | OCCN1CC[N+](CCO)(Cc2ccccc2I)CC1 | 908 µM | > 50 µM | > 50 µM | – | – | –
17 | COc1ccc(CC[N+]23CCC(CC2)C(O)C3)cc1I (stereo not given) | 115 µM | > 50 µM | > 50 µM | – | – | –
18 | C[N+](C)(CCO)CCOc1ccccc1I | 25 µM | > 50 µM | > 50 µM | – | – | –
19 | OCC[N+]1(CCCCOc2ccccc2I)CCCC1 | 5.1 µM | > 50 µM | > 50 µM | 91% | 70% | –
20 | C[N+]1(CCc2ccc(I)cc2)CCCC(O)C1 (stereo not given) | 106 µM | > 50 µM | > 50 µM | – | – | –
21 | OCC[N+]1(CCOc2cccc(I)c2)CCCC1 | 15 µM | > 50 µM | > 50 µM | – | – | –
22 | C[N+](C)(CCO)CCOc1ccc(I)cc1 | 23 µM | > 50 µM | > 50 µM | – | – | –
23 | OCC[N+]1(CCCCCCOc2cccc(I)c2)CCCC1 | 0.91 µM | > 50 µM | > 50 µM | 91% | 79% | –
24 | OCC[N+]1(Cc2ccccc2I)CCOCC1 | 43 µM | > 50 µM | > 50 µM | – | – | –
25 | C[N+](C)(CCCCO)CCc1ccc(I)s1 | 30 µM | > 50 µM | > 50 µM | – | – | –

Row | SMILES | IC50 [1] | IC50 [2] | IC50 [3] | remaining at 2 h, 2 µM [4] | remaining at 1 h, 2 µM [5] | IC50 [6]
26 | C[N+](C)(CCO)Cc1ccc(I)cc1 | 130 µM | > 50 µM | > 50 µM | – | – | 129 µM
27 | CC[N+](CC)(CCO)Cc1ccccc1I | 8.1 µM | > 50 µM | > 50 µM | 85% | 100% | 4.3 µM
28 | C[N+](C)(CCO)CCc1ccc(I)cc1 | 8.6 µM | > 50 µM | > 50 µM | – | – | –
29 | CCCCCCCCCCOc1ccc(CCC[N+](C)(C)CCO)cc1I | 2.1 µM | – | – | 85% | 82% | 1.7 µM
30 | C[N+](C)(CCCO)CCc1ccc(I)s1 | 1.1 µM | > 50 µM | > 50 µM | – | – | –
31 | OCC[N+]1(CCOc2ccc(I)cc2)CCCC1 | 18 µM | > 50 µM | > 50 µM | – | – | –
32 | C[N+](C)(CCO)Cc1ccccc1I | 216 µM | > 50 µM | > 50 µM | – | – | –
33 | OC1C[N+]2(CCc3ccc(I)cc3)CCC1CC2 (stereo not given) | 75 µM | > 50 µM | > 50 µM | – | – | –
34 | C[N+](C)(CCO)CCc1ccc(I)s1 | 0.45 µM | > 50 µM | > 50 µM | 89% | 86% | –
35 | OCC[N+]1(CCCCC#CI)CCCC1 | 18 µM | > 50 µM | > 50 µM | – | – | –
36 | C[N+](C)(CCO)CCc1cccc(I)c1 | 1.2 µM | > 50 µM | > 50 µM | 80% | 100% | 0.78 µM
37 | CCCCCCOc1ccc(CCC[N+](C)(C)CCO)cc1I | 0.41 µM | – | – | 60% | 93% | 2.1 µM
38 | C[N+](C)(CCO)CCCCC#CI | 36 µM | > 50 µM | > 50 µM | – | – | –
39 | OCC[N+]1(Cc2ccc(I)cc2)CCOCC1 | 273 µM | > 50 µM | > 50 µM | – | – | –
40 | OCC[N+]1(CCc2ccc(I)s2)CCCC1 | 10 µM | > 50 µM | > 50 µM | 86% | 86% | –
41 | OCC[N+]1(CCc2ccc(I)cc2)CCCC1 | 19 µM | > 50 µM | > 50 µM | 98% | 96% | 29 µM
42 | OCC[N+]1(Cc2ccccc2I)CCCCC1 | 217 µM | > 50 µM | > 50 µM | – | – | –
43 | C[N+](C)(CF)CCO | 20 µM | – | – | – | – | –
44 | C[N+](C)(CCO)CCCCCCOc1cccnc1I | 1.4 µM | > 50 µM | > 50 µM | 86% | 86% | –
45 | C[N+](C)(CCO)CCCC#CI | 3 µM | > 50 µM | > 50 µM | 89% | 95% | –
46 | C[N+](C)(CCO)CCCCCCOc1cccc(I)c1 | 0.044 µM | > 50 µM | > 50 µM | 83% | 85% | –
47 | C[N+](C)(CCO)CCOc1cccc(I)c1 | 22 µM | > 50 µM | > 50 µM | – | – | –
48 | C[N+](C)(CCO)Cc1cccc(I)c1 | 133 µM | > 50 µM | > 50 µM | – | – | 25 µM
49 | C[N+](C)(C)CCO [CHOLINE] | 4.7 µM | – | – | – | – | –
